Activity calls are given as the source filed them. No cut-off for these calls is given here.
Assays:
[1] = biological target: T1, Sphingosine 1-phosphate receptor 1 (Homo sapiens, UniProt P21453); experiment: Activity at S1P1 receptor by [35S]GTP-gammaS binding assay; format: functional; conditions: filed as agonist
[2] = biological target: T2, Sphingosine 1-phosphate receptor 5 (Homo sapiens, UniProt Q9H228); experiment: Activity at S1P5 receptor by [35S]GTP-gammaS binding assay; format: functional; conditions: filed as agonist
[3] = biological target: Sphingosine 1-phosphate receptor 2 (Homo sapiens, UniProt O95136); experiment: Displacement of [33P]S1P from S1P2 expressed in CHO cells; format: cell-based
Method in brief: (§1)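 Competitive radioligand binding with [33P]S1P on membranes from CHO cells expressing each of the five S1P receptor subtypes (S1P1–5).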

[4] = biological target: T2, Sphingosine 1-phosphate receptor 5; experiment: Displacement of [33P]S1P from S1P5 expressed in CHO cells; format: cell-based; method in brief: as §1
[5] = biological target: T1, Sphingosine 1-phosphate receptor 1; experiment: Displacement of [33P]S1P from S1P1 expressed in CHO cells; format: cell-based; method in brief: as §1
[6] = biological target: T3, Sphingosine 1-phosphate receptor 3 (Homo sapiens, UniProt Q99500); experiment: Activity at S1P3 receptor by [35S]GTP-gammaS binding assay; format: functional; conditions: filed as agonist
[7] = biological target: T4, Sphingosine 1-phosphate receptor 4 (Homo sapiens, UniProt O95977); experiment: Displacement of [33P]S1P from S1P4 expressed in CHO cells; format: cell-based; method in brief: as §1
T4 sequence (O95977 whole entry): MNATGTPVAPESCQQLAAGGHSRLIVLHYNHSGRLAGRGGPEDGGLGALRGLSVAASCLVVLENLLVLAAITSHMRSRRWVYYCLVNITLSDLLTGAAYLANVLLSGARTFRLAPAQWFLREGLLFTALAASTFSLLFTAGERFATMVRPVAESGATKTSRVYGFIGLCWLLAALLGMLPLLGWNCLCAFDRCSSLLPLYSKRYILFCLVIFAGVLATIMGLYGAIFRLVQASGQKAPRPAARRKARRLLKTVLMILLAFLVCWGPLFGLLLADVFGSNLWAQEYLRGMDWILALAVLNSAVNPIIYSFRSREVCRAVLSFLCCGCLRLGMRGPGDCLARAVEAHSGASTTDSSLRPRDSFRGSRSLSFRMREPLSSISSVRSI

[8] = biological target: T3, Sphingosine 1-phosphate receptor 3; experiment: Displacement of [33P]S1P from S1P3 expressed in CHO cells; format: cell-based; method in brief: as §1
[9] = Bioavailability in Sprague-Dawley rat at 1 mg/kg, iv and 2 mg/kg, po; format: ADME, organism-based; conditions: in vivo
[10] = Plasma clearance in Sprague-Dawley rat at 1 mg/kg, iv or 2 mg/kg, po; format: ADME, organism-based
[11] = Half life in Sprague-Dawley rat at 1 mg/kg, iv or 2 mg/kg, po; format: ADME, organism-based; conditions: in vivo
[12] = Volume of distribution in Sprague-Dawley rat at 1 mg/kg, iv or 2 mg/kg, po; format: ADME, organism-based; conditions: in vivo, read-out: Vdss
Mus musculus [13] = experiment: Lowering of peripheral blood lymphocytes in mouse at 10 mg/kg; format: functional, organism-based; set-up: dose 10 mg/kg
Method in brief: (§2)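 Mice were dosed orally, and circulating peripheral blood lymphocytes were counted 3 h after administration.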

Mus musculus [14] = species on record: Mus musculus; experiment: Lowering of peripheral blood lymphocytes in mouse; format: functional; method in brief: as §2

T2 sequence (Q9H228 whole entry): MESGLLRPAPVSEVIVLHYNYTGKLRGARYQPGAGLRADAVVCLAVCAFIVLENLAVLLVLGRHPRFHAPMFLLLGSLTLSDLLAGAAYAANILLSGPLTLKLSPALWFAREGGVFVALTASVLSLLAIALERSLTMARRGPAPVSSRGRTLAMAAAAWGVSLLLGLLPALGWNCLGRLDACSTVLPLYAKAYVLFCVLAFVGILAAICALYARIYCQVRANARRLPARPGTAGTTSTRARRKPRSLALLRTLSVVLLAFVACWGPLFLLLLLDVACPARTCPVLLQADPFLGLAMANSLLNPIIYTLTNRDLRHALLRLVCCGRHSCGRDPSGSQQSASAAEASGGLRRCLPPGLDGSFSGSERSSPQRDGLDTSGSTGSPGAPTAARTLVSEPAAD
Chain of Sphingosine 1-phosphate receptor 2 (O95136 whole entry): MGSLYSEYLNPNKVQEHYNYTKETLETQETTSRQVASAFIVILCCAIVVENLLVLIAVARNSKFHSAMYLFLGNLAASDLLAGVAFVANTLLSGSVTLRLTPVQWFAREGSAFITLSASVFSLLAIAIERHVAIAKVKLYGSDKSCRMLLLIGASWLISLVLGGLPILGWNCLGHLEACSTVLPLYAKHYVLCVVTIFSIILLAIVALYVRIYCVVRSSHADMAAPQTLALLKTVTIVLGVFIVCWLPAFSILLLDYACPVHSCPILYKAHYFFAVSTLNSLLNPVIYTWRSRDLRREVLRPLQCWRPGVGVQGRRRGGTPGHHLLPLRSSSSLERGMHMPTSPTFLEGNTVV
T1 sequence (P21453 whole entry): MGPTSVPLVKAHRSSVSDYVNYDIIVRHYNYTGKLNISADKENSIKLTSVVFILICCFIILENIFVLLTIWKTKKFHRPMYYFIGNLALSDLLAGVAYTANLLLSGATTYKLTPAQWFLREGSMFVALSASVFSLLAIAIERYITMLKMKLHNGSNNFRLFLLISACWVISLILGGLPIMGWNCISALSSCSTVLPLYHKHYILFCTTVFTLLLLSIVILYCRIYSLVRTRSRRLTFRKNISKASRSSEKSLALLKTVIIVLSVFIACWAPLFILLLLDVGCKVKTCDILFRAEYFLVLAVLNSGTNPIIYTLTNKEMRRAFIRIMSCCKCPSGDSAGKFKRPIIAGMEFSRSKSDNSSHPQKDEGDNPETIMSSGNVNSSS
T3 sequence (Q99500 whole entry): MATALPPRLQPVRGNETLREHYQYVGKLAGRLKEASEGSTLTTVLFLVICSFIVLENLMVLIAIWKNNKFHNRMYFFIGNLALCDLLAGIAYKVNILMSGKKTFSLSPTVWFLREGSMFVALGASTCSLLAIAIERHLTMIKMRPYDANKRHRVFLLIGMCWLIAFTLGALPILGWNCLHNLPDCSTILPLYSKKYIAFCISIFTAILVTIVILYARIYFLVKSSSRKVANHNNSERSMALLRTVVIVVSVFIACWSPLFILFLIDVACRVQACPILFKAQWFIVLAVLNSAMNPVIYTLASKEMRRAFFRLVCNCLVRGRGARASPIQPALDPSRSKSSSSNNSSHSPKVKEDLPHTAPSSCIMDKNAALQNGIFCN

Activity [1]	Activity [2]	IC50 [3] [µM]	IC50 [4] [µM]	IC50 [5] [µM]	Activity [6]	IC50 [7] [µM]	IC50 [8] [µM]	IC50 ([3]; cho) [µM]	bioavailability [9] [%]	clearance [10] [mL/min/kg]	half-life [11] [h]	Vd [12] [L/kg]	Structure (SMILES)	Activity (Mus musculus [13])	ED50 (Mus musculus [14]) [mg/kg]
Agonist	Agonist	> 10	1.28	0.075	Agonist	1	> 10						CC(C)Cc1ccc(-c2nc(-c3ccc([C@H]4CC[C@@H](C(=O)O)N4)cc3)no2)cc1 (racemic)		
			0.013	0.0012		0.57	2.5	> 10					O=C(O)C[C@@H]1CC[C@H](c2ccc(-c3noc(-c4ccc([C@@H]5CCC(F)(F)C5)cc4)n3)cc2)N1 (racemic) [listing 1 of 2 here]		
Agonist	Agonist	> 10	0.016	0.0008	Agonist	0.72	2.2						O=C(O)C[C@@H]1CC[C@H](c2ccc(-c3noc(-c4ccc([C@H]5CCC(F)(F)C5)cc4)n3)cc2)N1 (racemic)		
Agonist	Agonist	> 10	0.2	0.0033	Agonist	1	> 10		48	6.6	4.1	2.9	CC(C)Cc1ccc(-c2nc(-c3ccc([C@H]4CC[C@@H](CC(=O)O)N4)cc3)no2)cc1 (racemic)	Active	
Agonist	Agonist	> 10	0.08	0.0057	Agonist	0.63	6.7						CC(C)Cc1ccc(-c2nc(-c3ccc([C@@H]4CC[C@@H](CCC(=O)O)N4)cc3)no2)cc1 (racemic)		
Agonist	Agonist	> 10	0.02	0.0007	Agonist	0.35	1.7						O=C(O)C[C@@H]1CC[C@H](c2ccc(-c3noc(-c4ccc(C5CCCCC5)cc4)n3)cc2)N1 (racemic)		
Agonist	Agonist	> 10	0.06	0.0027	Agonist	1.4	> 10						O=C(O)C[C@@H]1CC[C@H](c2ccc(-c3noc(-c4ccc(C5CCCC5)cc4F)n3)cc2)N1 (racemic)		
Agonist	Agonist	> 10	0.1	0.008	Agonist	0.7	> 10		40	8.4	3.5	3	CC(C)Cc1ccc(-c2nc(-c3ccc([C@@H]4CC[C@@H](CC(=O)O)N4)cc3)no2)cc1 (racemic)	Active	
Agonist	Agonist	> 10	0.03	0.0045	Agonist	0.54	> 10						CC(C)Cc1ccc(-c2nc(-c3ccc([C@H]4CC[C@@H](CCC(=O)O)N4)cc3)no2)cc1 (racemic)		
Agonist	Agonist	> 10	0.03	0.002	Agonist	2.1	7.6						O=C(O)C[C@@H]1CC[C@H](c2ccc(-c3noc(-c4ccc(C5CCCC5)c(F)c4)n3)cc2)N1 (racemic)		
Agonist	Agonist	> 10	0.18	0.017	Agonist	0.3	10						CC(C)Cc1ccc(-c2nc(-c3ccc([C@@H]4CC[C@@H](C(=O)O)N4)cc3)no2)cc1 (racemic)		
Agonist	Agonist				Agonist								O=C(O)C[C@@H]1CC[C@H](c2ccc(-c3noc(-c4ccc([C@@H]5CCC(F)(F)C5)cc4)n3)cc2)N1 (racemic) [listing 2 of 2 here]		
			0.019	0.0029		1.5	7.8	> 10					O=C(O)C[C@@H]1CC[C@H](c2ccc(-c3noc(-c4ccc([C@@H]5CCC(F)(F)C5)cc4)n3)cc2)N1 (stereo in doubt; form 1) [listing 1 of 2 here]		
Agonist	Agonist				Agonist								O=C(O)C[C@@H]1CC[C@H](c2ccc(-c3noc(-c4ccc([C@@H]5CCC(F)(F)C5)cc4)n3)cc2)N1 (stereo in doubt; form 1) [listing 2 of 2 here]		
		> 10	0.015	0.00064		0.72	3.8		48	9.7	2.2	2.3	O=C(O)C[C@@H]1CC[C@H](c2ccc(-c3noc(-c4ccc([C@@H]5CCC(F)(F)C5)cc4)n3)cc2)N1 (stereo in doubt; form 2) [listing 1 of 2 here]		0.3
Agonist	Agonist				Agonist								O=C(O)C[C@@H]1CC[C@H](c2ccc(-c3noc(-c4ccc([C@@H]5CCC(F)(F)C5)cc4)n3)cc2)N1 (stereo in doubt; form 2) [listing 2 of 2 here]		
